We go through 34 compounds from PubChem BioAssay.

The source made the active and inactive calls.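 How the source made its calls, unless noted: active means duplicate-averaged activation above buffer control mean plus 5 SD of those controls; inactive means the rest.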

The nature of test [1]: nonspecific flux increase, KCNQ1-free cells – parental CHO cells, counter-screen for KCNQ1 potentiator project (AID 493006).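 On activation: fluorescence ratio of max minus min over baseline after K+ and Tl+ depolarization.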 Particulars: parental CHO-K1 cells, FluxOR thallium flux, at 10 µM; stronger effect = higher value. Summed up: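 Benchmarks – buffer and R-L3 controls · Assay system – untransfected host CHO-K1 cells with FluxOR thallium dye · Measure – fluorescence change ratio scaled 0% buffer, 100% R-L3 · Technique – kinetic thallium-flux fluorescence · Timing – overnight 37 °C plating, 90 min RT dye, 20 min compound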
For orientation: Counterscreens check selectivity or assay interference.

Test [2] deals with Potassium voltage-gated channel subfamily KQT member 1 (Homo sapiens) (UniProt P51787). The test is described as follows: enhancement of KCNQ1 channel thallium flux – FluxOR thallium flux, CHO cells, duplicates, confirmation (AID 493007;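 active means potentiation averaged over duplicate wells exceeding buffer-only control mean by more than 3 SD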;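 on outcome: cells depolarized by a potassium plus thallium sulfate stimulus after compound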). Particulars: KCNQ1 cell line, FluxOR thallium flux fluorescence, at 10 µM; stronger effect = higher value, % of reference activator effect, buffer zero. In a few lines: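 Material: CHO cells stably expressing the KCNQ1 potassium channel / Times: dye 90 min then compound 20 min, both at room temperature / Detection: kinetic thallium influx fluorescence with FluxOR dye, 10 s baseline, 110 s post-stimulus / Benchmarks: buffer-only wells as 0% and R-L3 activator as 100% / Replicates: each compound tested in duplicate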

For test [3], the target named is Potassium voltage-gated channel subfamily KQT member 2 (Rattus norvegicus) (UniProt O88943). The test is described as follows: KCNQ2 thallium flux enhancement – KCNQ2-CHO-K1 cells, selectivity assay for KCNQ1 potentiator project (AID 493009;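 active means mean duplicate potentiation above the buffer control mean plus 5 SD of buffer wells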;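 further: assay conditions were tuned for KCNQ1 rather than KCNQ2 modulators; signal is max minus min fluorescence divided by baseline after thallium stimulus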). The conditions noted are these: FluxOR thallium flux fluorescence, at 10 µM; stronger effect = higher value, scaled: buffer 0, activator control 100.

The target of test [4] is Potassium voltage-gated channel subfamily KQT member 1 (Homo sapiens) (UniProt P51787). The test is described as follows: KCNQ1 activators by electrophysiology – IonWorks patch clamp, KCNQ1-CHO cells, orthogonal assay for KCNQ1 potentiator project, confirmation (AID 493184;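 active means current rise at least 3 SD above the untreated control mean in each of two repeat wells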). Particulars: automated patch clamp current, at 10 µM; stronger effect = higher value. Summed up: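 Probe or stimulus: depolarizing pulse to +40 mV from -90 mV; Material: CHO cells carrying KCNQ1; Compound: one dose, 10 µM final; Signal: automated voltage clamp, amphotericin B perforated patch; Read-out basis: percent current increase versus pre-compound level; Buffer or medium: pH 7.4 external bath; Replication: duplicates.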
Background: Patch clamp records ionic current or voltage across a cell membrane.

The target of test [5] is Potassium voltage-gated channel subfamily E member 1 (Homo sapiens) + Potassium voltage-gated channel subfamily KQT member 1 (Homo sapiens) (UniProt P15382+P51787). The test can be described thus: KCNQ1-E1 channel activation – thallium flux, CHO-K1 KCNQ1/E1 cells, selectivity assay for KCNQ1 potentiator project, confirmation (AID 493186;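 active means mean duplicate activation above the buffer control mean plus 5 SD of those controls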). The conditions noted are these: FluxOR thallium flux, at 10 µM; stronger effect = higher value. In a few lines:
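system = KCNQ1/E1-expressing stable CHO-K1 cell line | doses = single compound concentration per well | times = dye 90 min, compound 20 min, room temperature | measured by = FluxOR Tl+ flux fluorescence, kinetic read | evaluation = fluorescence rise relative to baseline, as percent of R-L3 response above buffer | controls = buffer and R-L3 | replicates = duplicate wells per compound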

Sequence of Potassium voltage-gated channel subfamily E member 1 (Homo sapiens) + Potassium voltage-gated channel subfamily KQT member 1 (Homo sapiens) (P51787 whole entry, looked up): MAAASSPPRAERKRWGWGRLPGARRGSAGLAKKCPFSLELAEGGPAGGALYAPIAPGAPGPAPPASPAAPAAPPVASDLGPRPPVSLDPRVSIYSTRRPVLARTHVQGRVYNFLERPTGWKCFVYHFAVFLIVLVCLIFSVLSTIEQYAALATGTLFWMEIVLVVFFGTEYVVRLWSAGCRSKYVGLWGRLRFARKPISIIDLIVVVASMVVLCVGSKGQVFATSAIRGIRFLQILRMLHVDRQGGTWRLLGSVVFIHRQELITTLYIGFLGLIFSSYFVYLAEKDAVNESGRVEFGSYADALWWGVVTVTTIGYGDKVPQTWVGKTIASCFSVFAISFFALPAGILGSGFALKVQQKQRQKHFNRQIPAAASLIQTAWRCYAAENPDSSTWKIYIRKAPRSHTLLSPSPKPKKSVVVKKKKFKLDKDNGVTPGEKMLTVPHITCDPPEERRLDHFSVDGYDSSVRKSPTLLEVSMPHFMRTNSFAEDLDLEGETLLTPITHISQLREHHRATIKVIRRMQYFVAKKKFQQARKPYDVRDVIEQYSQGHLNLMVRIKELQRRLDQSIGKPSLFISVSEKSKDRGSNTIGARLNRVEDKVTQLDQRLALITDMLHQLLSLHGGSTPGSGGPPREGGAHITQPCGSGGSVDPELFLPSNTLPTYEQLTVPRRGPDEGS
Sequence of Potassium voltage-gated channel subfamily KQT member 2 (Rattus norvegicus) (O88943 whole entry, looked up): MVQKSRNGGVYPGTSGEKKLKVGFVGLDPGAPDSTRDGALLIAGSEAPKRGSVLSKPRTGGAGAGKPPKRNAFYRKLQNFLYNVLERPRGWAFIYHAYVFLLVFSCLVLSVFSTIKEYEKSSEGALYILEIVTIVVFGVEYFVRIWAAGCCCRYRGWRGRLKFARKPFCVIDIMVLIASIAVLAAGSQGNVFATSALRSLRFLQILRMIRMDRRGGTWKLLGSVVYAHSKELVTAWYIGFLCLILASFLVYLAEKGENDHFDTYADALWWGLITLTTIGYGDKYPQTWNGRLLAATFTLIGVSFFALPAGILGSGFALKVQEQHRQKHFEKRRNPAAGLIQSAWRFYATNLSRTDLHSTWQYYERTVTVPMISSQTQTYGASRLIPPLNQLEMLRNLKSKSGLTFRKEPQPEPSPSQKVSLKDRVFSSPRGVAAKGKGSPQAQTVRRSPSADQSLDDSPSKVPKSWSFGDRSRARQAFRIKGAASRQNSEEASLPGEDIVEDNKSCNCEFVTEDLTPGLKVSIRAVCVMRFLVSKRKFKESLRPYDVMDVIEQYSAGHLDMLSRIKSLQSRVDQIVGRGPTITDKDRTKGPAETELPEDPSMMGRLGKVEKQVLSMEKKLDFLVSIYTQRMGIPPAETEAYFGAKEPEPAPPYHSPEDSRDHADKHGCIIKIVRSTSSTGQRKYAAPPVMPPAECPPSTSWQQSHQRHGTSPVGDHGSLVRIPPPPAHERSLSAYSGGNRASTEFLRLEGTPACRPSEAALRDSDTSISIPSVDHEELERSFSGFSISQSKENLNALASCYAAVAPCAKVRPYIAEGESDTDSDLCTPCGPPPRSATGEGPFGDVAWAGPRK
Sequence of Potassium voltage-gated channel subfamily KQT member 1 (Homo sapiens) (P51787 whole entry, looked up): as the sequence (P51787 whole entry, looked up) above

In the case of `CCc1ccc2oc(C(=O)NC3CCS(=O)(=O)C3)cc(=O)c2c1` (stereo not drawn), the outcome in test [1], in test [2], in test [3], in test [4] and in test [5] was inactive.

In the case of `S=c1[nH]nc(COc2ccccc2)n1/N=C/c1ccc(Cl)cc1Cl`, the result in test [1], in test [2], in test [3], in test [4] and in test [5] was inactive.

As to `O=C(NC(=S)Nc1ccc(Cl)cn1)c1cccs1`, the result in test [1], in test [2], in test [3], in test [4] and in test [5] was inactive.

For `Cc1ccc(C(=O)NC(=S)N(C)C2CCCCC2)cc1Br`, the outcome in test [1] and in test [4] was inactive. Moreover, the potentiation is 61% (active) in test [2] and 159% (active) in test [3]. Besides, in test [5], the activation was 40.1% (active).

In the case of `O=[N+]([O-])c1ccc(C(O)C(CO)NC(=S)Nc2ccccc2)cc1` (stereo not drawn), the result in test [1], in test [2] and in test [4] was inactive.

With `CCOC(=O)c1sc(NC(=O)c2ccccc2C(=O)O)c(C(=O)OCC)c1C`, the outcome in test [1], in test [2] and in test [4] was inactive.

As for `O=C(CCSc1ccccc1)Nc1ccc(S(=O)(=O)Nc2ncccn2)cc1`, the result in test [1], in test [2] and in test [4] was inactive.

Regarding `N#C/C(=C/c1cn(-c2ccccc2)nc1-c1cccc(OCc2ccc(F)cc2)c1)C(=O)NCCCn1ccnc1`, the outcome in test [1], in test [2] and in test [4] was inactive.

Take `CCOc1ccccc1NC1=C(Cl)C(=O)N(c2ccccc2)C1=O`: the result in test [1], in test [2] and in test [4] was inactive.

In the case of `CCn1c(CCNC(=O)c2ccc(Cl)cc2Cl)n[nH]c1=S`, the result in test [1], in test [2], in test [3], in test [4] and in test [5] was inactive.

On to `Cc1onc(-c2ccccc2)c1C(=O)NC(=S)NNC(=O)c1ccccc1O`, for which the result in test [1], in test [3], in test [4] and in test [5] was inactive. Moreover, the potentiation in test [2] was 17.5% (active).

As for `COc1cccc(NC(=O)CSCc2cc(=O)n3ccsc3n2)c1`, the outcome in test [1], in test [2] and in test [4] was inactive.

In the case of `Cc1ccc(NC(=O)Cn2nc(C)c3ccccc3c2=O)c(C)c1`, the outcome in test [1], in test [2] and in test [4] was inactive.

On to `O=C(CSc1nc(-c2ccccc2)cs1)N1CCc2ccccc21`, for which the outcome in test [1], in test [2] and in test [4] was inactive.

Turning to `Cc1ccc(Nc2c(-c3ccc(C)o3)nc3cnccn23)cc1`, the result in test [1], in test [2] and in test [4] was inactive.

As to `CC1CN(C(=O)C2CC(=O)N(c3ccc(Cl)cc3)C2)CC(C)O1` (stereo not drawn), the result in test [1], in test [2] and in test [4] was inactive.

`COc1cccc(C(=O)CC(=O)C(=O)Nc2ccc(C)cc2Cl)c1`: the result in test [1], in test [2], in test [3], in test [4] and in test [5] was inactive.

For the compound `CC(C)COc1ccc(-c2nn(-c3ccccc3)cc2/C=C2/SC(=S)N(CC(=O)O)C2=O)cc1`, the outcome in test [1], in test [2] and in test [4] was inactive.

For `S=c1[nH]c2ccccc2c2ccccc12`, the activation in test [1] is 148% (active). For the same compound, the result in test [2] and in test [4] was inactive.

Regarding `CCc1ccc(NC(=O)C2CCN(C(=O)[C@@H]3Cc4ccccc4CN3)CC2)cc1`, the outcome in test [1], in test [2] and in test [4] was inactive.

On to `CC(=O)c1ccc(NC(=S)NC(=O)c2c(Cl)c(C)nn2C)cc1`, for which the result in test [1], in test [2] and in test [4] was inactive.

With `CC(=O)n1cc(N(C(=O)CCl)c2ccc(C)cc2)c2ccccc21`, the outcome in test [1], in test [2] and in test [4] was inactive.

In the case of `CCCn1c(SCC(=O)Nc2cccc(NC(C)=O)c2)nnc1C(C)C`, the outcome in test [1], in test [2] and in test [4] was inactive.

With `CSc1cccc(NC(=O)CN2C(=O)c3ccccc3S2(=O)=O)c1`, the result in test [1], in test [2] and in test [4] was inactive.

For `CN(C(=S)NC(=O)c1ccccc1Br)C1CCCCC1`, the activation in test [1] is 206% (active). In test [2], the potentiation is 44% (active). For the same compound, the outcome in test [4] was inactive.

As for `Cc1cccc(N(CC(=O)NC2CCCC2)C(=O)c2csnn2)c1C`, the outcome in test [1], in test [2] and in test [4] was inactive.

Regarding `Cc1cc(N2CCOCC2)nc(SCC(=O)c2ccc(Cl)cc2)n1`, the outcome in test [1], in test [2] and in test [4] was inactive.

With `COC(=O)c1cc(-c2cc(OC)ccc2OC)nc2c1c(=O)n(C)c(=O)n2Cc1ccccc1`, the outcome in test [1], in test [2] and in test [4] was inactive.

In the case of `CCOC(=O)C1CCN(C(=O)COC(=O)c2cc(-c3cccs3)nn2-c2ccccc2)CC1`, the outcome in test [1], in test [2] and in test [4] was inactive.

For `CN(C)CCCNc1cc(-c2ccccc2)nc2cc(-c3cccc(F)c3)nn12`, the activation in test [1] was 180% (active). Also, the potentiation in test [2] was 57% (active). In test [4], the result was inactive.

As for `C/C(=N\OCC(=O)Nc1ccc(OC(F)(F)F)cc1)c1ccc2c(c1)OCCO2`, the outcome in test [1], in test [2] and in test [4] was inactive.

For the compound `Cc1ccc(-n2ncc3c(=O)n(CC(=O)N4CCN(c5ccccc5F)CC4)cnc32)cc1C`, the result in test [1], in test [2], in test [3], in test [4] and in test [5] was inactive.

On to `NC(=O)c1ccc(N2CCNC(=O)C2)c([N+](=O)[O-])c1`, for which the result in test [1], in test [2] and in test [4] was inactive.

As for `O=C(Nc1cccc(-c2nnc(-c3ccco3)o2)c1)c1ccccc1`, the result in test [1], in test [2] and in test [4] was inactive.
